Test results: ChEMBL document CHEMBL1124260, “Synthesis and antitumor activity of quaternary ellipticine glycosides, a series of novel and highly active antitumor agents” (1988)

Columns and labels:
Format in all cases: functional
Mus musculus [1] = experiment: Number of survivors out of 6 ip implanted L1210 leukemia mouse tested after 80 days at 5 mg/kg; settings: route intraperitoneal
Outline: (§1)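 Female BDF1 mice implanted ip with ascitic fluid holding 10^5 L1210 cells. Saline-dissolved drug given ip daily on days 1-5, starting 24 h after implant. Six mice per dose group, followed 80 days. Survivors/total counted at day 80; ILS % from mean survival time vs controls.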

Mus musculus [2] = experiment: Antitumor activity against ip implanted L1210 leukemia in mouse after ip administration of 5 mg/kg for 5 days expressed as increase in mean life span; settings: route intraperitoneal; for ILS at 5 mg/kg: Mus musculus, L1210, ip, 120 h; for ILS: 5 mg/kg
Outline: (§2)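 Drug was dissolved in 0.9% NaCl, diluted just before use and given ip once daily for 5 consecutive days, starting 24 h after transplant. ILS % = mean survival time of treated vs control mice, observed for 80 days.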

Mus musculus [3] = experiment: Number of survivors out of 6 ip implanted L1210 leukemia mouse, tested after 80 days at 30 mg/kg; settings: route intraperitoneal; outline: as §1
Mus musculus [4] = experiment: Antitumor activity against ip implanted L1210 leukemia in mouse after ip administration of 30 mg/kg for 5 days expressed as increase in mean life span; settings: route intraperitoneal; for ILS at 30 mg/kg: Mus musculus, L1210, ip, 120 h; for ILS: 30 mg/kg; outline: as §2
Mus musculus [5] = experiment: Number of survivors out of 6 ip implanted L1210 leukemia mouse tested after 80 days at 10 mg/kg; settings: route intraperitoneal; outline: as §1
Mus musculus [6] = experiment: Antitumor activity against ip implanted L1210 leukemia in mouse after ip administration of 10 mg/kg for 5 days expressed as increase in mean life span; settings: route intraperitoneal; for ILS at 10 mg/kg: Mus musculus, L1210, ip, 120 h; for ILS: 10 mg/kg; outline: as §2
Mus musculus [7] = experiment: Number of survivors out of 6 ip implanted L1210 leukemia mouse tested after 80 days at 40 mg/kg; settings: route intraperitoneal; outline: as §1
Mus musculus [8] = experiment: Antitumor activity against ip implanted L1210 leukemia in mouse after ip administration of 40 mg/kg for 5 days expressed as increase in mean life span; settings: 120 h, route intraperitoneal; outline: as §2
Mus musculus [9] = experiment: Number of survivors out of 6 ip implanted L1210 leukemia mouse tested after 80 days at 20 mg/kg; settings: route intraperitoneal; outline: as §1
Mus musculus [10] = experiment: Antitumor activity against ip implanted L1210 leukemia in mouse after ip administration of 20 mg/kg for 5 days expressed as increase in mean life span; settings: 120 h, route intraperitoneal; outline: as §2

Cc1c2cc[n+](C3OC(C(N)=O)C(O)C(O)C3O)cc2c(C)c2c1[nH]c1ccc(O)cc12.[Br-] (configuration not stated)
Cures (Mus musculus [1]): 0 | ILS at 5 mg/kg (Mus musculus [2]): 49%

CC(=O)N[C@@H]1[C@@H](O)[C@@H](O)[C@@H](CO)O[C@H]1[n+]1ccc2c(C)c3[nH]c4ccc(O)cc4c3c(C)c2c1.[Cl-]
Cures (Mus musculus [3]): 0 | ILS at 30 mg/kg (Mus musculus [4]): 8%

Cc1c2cc[n+]([C@@H]3OC[C@@H](O)[C@@H](O)[C@H]3O)cc2c(C)c2c1[nH]c1ccc(O)cc12.[Br-]
Cures (Mus musculus [5]): 2 | ILS at 10 mg/kg (Mus musculus [6]): > 396%

COc1ccc2[nH]c3c(C)c4cc[n+](C5O[C@@H](C)[C@H](O)[C@@H](O)[C@H]5O)cc4c(C)c3c2c1.[Br-] (some centres not stated)
Cures (Mus musculus [3]): 0 | ILS at 30 mg/kg (Mus musculus [4]): 56%

Cc1c2cc[n+](C3CC(O)C(CO)O3)cc2c(C)c2c1[nH]c1ccc(O)cc12.[Cl-] (configuration not stated)
Cures (Mus musculus [5]): 2 | ILS at 10 mg/kg (Mus musculus [6]): > 390%

COc1ccc2[nH]c3c(C)c4cc[n+](C5OCC(O)C(O)C5O)cc4c(C)c3c2c1.[Br-] (configuration not stated)
Cures (Mus musculus [3]): 0 | ILS at 30 mg/kg (Mus musculus [4]): 56%

Cc1c2cc[n+]([C@H]3O[C@@H](CO)[C@H](O)[C@@H](O)[C@@H]3O)cc2c(C)c2c1[nH]c1ccc(O)cc12.[Br-] (stereo in doubt; 63b)
Cures (Mus musculus [1]; 5 mg/kg): 0 | ILS (Mus musculus [2]): 58%

CC(=O)N[C@@H]1[C@@H](O)[C@H](O)[C@@H](CO)O[C@H]1[n+]1ccc2c(C)c3[nH]c4ccc(O)cc4c3c(C)c2c1.[Cl-]
Cures (Mus musculus [3]): 0 | ILS at 30 mg/kg (Mus musculus [4]): 39%

Cc1c2cc[n+](C3OC(CO)C(O)C(O)C3O)cc2c(C)c2c1[nH]c1ccccc12.[Br-] (configuration not stated)
Cures (Mus musculus [7]): 0 | ILS at 40 mg/kg (Mus musculus [8]): 39%

Cc1c2cc[n+]([C@@H]3OC[C@@H](O)[C@@H](O)[C@H]3O)cc2c(C)c2c1[nH]c1ccc(O)cc12.[Br-] (stereo in doubt; 48a)
Cures (Mus musculus [3]; 30 mg/kg): 0 | ILS (Mus musculus [4]): 112%

Cc1c2cc[n+]([C@H]3OC[C@@H](O)[C@@H](O)[C@@H]3O)cc2c(C)c2c1[nH]c1ccc(O)cc12.[Br-]
Cures (Mus musculus [9]): 3 | ILS at 20 mg/kg (Mus musculus [10]): > 606%

Cc1c2cc[n+]([C@@H]3OC[C@@H](O)[C@@H](O)[C@H]3O)cc2c(C)c2c1[nH]c1ccc(O)cc12.[Br-] (stereo in doubt; 50a)
Cures (Mus musculus [3]; 30 mg/kg): 5 | ILS (Mus musculus [4]): >857%

Br.CC(=O)[O-].Cc1c2cc[n+](C3O[C@H](C)[C@@H](O)[C@@H]3O)cc2c(C)c2c1[nH]c1ccc(O)cc12 (some centres not stated)
Cures (Mus musculus [3]): 1 | ILS at 30 mg/kg (Mus musculus [4]): > 217%

Cc1c2cc[n+]([C@@H]3O[C@H](CO)[C@@H](O)[C@@H](O)[C@H]3O)cc2c(C)c2c1[nH]c1ccc(O)cc12.[Br-]
Cures (Mus musculus [5]): 1 | ILS at 10 mg/kg (Mus musculus [6]): > 254%

COc1ccc2[nH]c3c(C)c4cc[n+](C5OC(CO)C(O)C(O)C5O)cc4c(C)c3c2c1.[Br-] (configuration not stated)
Cures (Mus musculus [5]): 0 | ILS at 10 mg/kg (Mus musculus [6]): 14%

Cc1c2cc[n+]([C@@H]3O[C@@H](C)[C@H](O)[C@H]3O)cc2c(C)c2c1[nH]c1ccc(O)cc12.[Cl-]
Cures (Mus musculus [3]): 1

Cc1c2cc[n+]([C@@H]3O[C@H](CO)[C@H](O)[C@H](O)[C@H]3O)cc2c(C)c2c1[nH]c1ccc(O)cc12.[Br-]
Cures (Mus musculus [9]): 4 | ILS at 20 mg/kg (Mus musculus [10]): > 729%

Cc1c2cc[n+]([C@@H]3O[C@H](CO)[C@H](O)[C@@H]3O)cc2c(C)c2c1[nH]c1ccc(O)cc12.[Cl-] (stereo in doubt; 43b)
Cures (Mus musculus [5]): 3 | ILS (Mus musculus [6]): >552%

Cc1c2cc[n+]([C@@H]3O[C@H](C)[C@@H](O)[C@H]3O)cc2c(C)c2c1[nH]c1ccc(O)cc12.[Cl-]
Cures (Mus musculus [3]): 1 | ILS at 30 mg/kg (Mus musculus [4]): > 230%

Cc1c2cc[n+]([C@H]3O[C@@H](CO)[C@H](O)[C@@H]3O)cc2c(C)c2c1[nH]c1ccc(O)cc12.[Br-]
Cures (Mus musculus [5]): 2 | ILS at 10 mg/kg (Mus musculus [6]): > 391%

Cc1c2cc[n+]([C@@H]3O[C@H](C)[C@H](O)[C@H](O)[C@H]3O)cc2c(C)c2c1[nH]c1ccccc12.[Br-]
Cures (Mus musculus [3]): 0 | ILS at 30 mg/kg (Mus musculus [4]): 20%

COc1ccc2[nH]c3c(C)c4cc[n+](C5O[C@@H](CO)[C@H](O)[C@@H]5O)cc4c(C)c3c2c1.[Br-] (some centres not stated)
Cures (Mus musculus [3]): 0 | ILS at 30 mg/kg (Mus musculus [4]): 76%

CC(=O)[O-].Cc1c2cc[n+]([C@@H]3O[C@H](CO)[C@@H](O)[C@@H]3O)cc2c(C)c2c1[nH]c1ccc(O)cc12
Cures (Mus musculus [3]): 1 | ILS at 30 mg/kg (Mus musculus [4]): > 262%

Cc1c2cc[n+]([C@H]3O[C@H](CO)[C@@H](O)[C@H]3O)cc2c(C)c2c1[nH]c1ccc(O)cc12.[Br-]
Cures (Mus musculus [5]): 0 | ILS at 10 mg/kg (Mus musculus [6]): 138%

Cc1c2cc[n+]([C@H]3O[C@@H](CO)[C@H](O)[C@@H](O)[C@@H]3O)cc2c(C)c2c1[nH]c1ccc(O)cc12.[Br-] (stereo in doubt; 64b)
Cures (Mus musculus [1]; 5 mg/kg): 2 | ILS (Mus musculus [2]): >362%

CC(=O)[O-].Cc1c2cc[n+]([C@H]3O[C@@H](CO)[C@H](O)[C@H]3O)cc2c(C)c2c1[nH]c1ccc(O)cc12
Cures (Mus musculus [3]): 1 | ILS at 30 mg/kg (Mus musculus [4]): > 269%

COc1ccc2[nH]c3c(C)c4cc[n+]([C@@H]5O[C@H](C)[C@H](O)[C@H](O)[C@H]5O)cc4c(C)c3c2c1.[Br-]
Cures (Mus musculus [3]): 0 | ILS at 30 mg/kg (Mus musculus [4]): 20%

Cc1c2cc[n+]([C@H]3OC[C@@H](O)[C@H](O)[C@@H]3O)cc2c(C)c2c1[nH]c1ccc(O)cc12.[Cl-]
Cures (Mus musculus [5]): 4 | ILS at 10 mg/kg (Mus musculus [6]): > 651%

CC(=O)[O-].Cc1c2cc[n+](C3OC(C)C(O)C(O)C3O)cc2c(C)c2c1[nH]c1ccc(O)cc12 (configuration not stated)
Cures (Mus musculus [3]): 3 | ILS at 30 mg/kg (Mus musculus [4]): > 615%

Cc1c2cc[n+](C3O[C@@H](C)[C@H](O)[C@@H](O)[C@H]3O)cc2c(C)c2c1[nH]c1ccccc12.[Br-] (some centres not stated)
Cures (Mus musculus [7]): 0 | ILS at 40 mg/kg (Mus musculus [8]): 40%

Cc1c2cc[n+]([C@@H]3OC[C@@H](O)[C@@H](O)[C@H]3O)cc2c(C)c2c1[nH]c1ccc(O)cc12.[Br-] (stereo in doubt; 48b)
Cures (Mus musculus [3]; 30 mg/kg): 6 | ILS (Mus musculus [4]): >944%

Cc1c2cc[n+](C3O[C@H](CO)[C@@H](O)[C@H]3O)cc2c(C)c2c1[nH]c1ccc(O)cc12.[Br-] (some centres not stated)
Cures (Mus musculus [3]): 2 | ILS at 30 mg/kg (Mus musculus [4]): > 387%

Cc1c2cc[n+](C3O[C@@H](CO)[C@H](O)[C@@H]3O)cc2c(C)c2c1[nH]c1ccccc12.[Br-] (some centres not stated)
Cures (Mus musculus [9]): 0 | ILS at 20 mg/kg (Mus musculus [10]): 80%

Cc1c2cc[n+]([C@H]3O[C@@H](CO)[C@H](O)[C@@H](O)[C@@H]3O)cc2c(C)c2c1[nH]c1ccc(O)cc12.[Br-] (stereo in doubt; 65)
Cures (Mus musculus [5]; 10 mg/kg): 1 | ILS (Mus musculus [6]): >212%

Cc1c2cc[n+](C3OC[C@@H](O)[C@H]3O)cc2c(C)c2c1[nH]c1ccc(O)cc12.[Cl-] (some centres not stated)
Cures (Mus musculus [1]): 0 | ILS at 5 mg/kg (Mus musculus [2]): 122%

Cc1c2cc[n+]([C@H]3O[C@H](CO)[C@@H](O)[C@@H]3O)cc2c(C)c2c1[nH]c1ccc(O)cc12.[Br-]
Cures (Mus musculus [9]): 0 | Cures (Mus musculus [5]): 2 | ILS at 20 mg/kg (Mus musculus [10]): 91% | ILS at 10 mg/kg (Mus musculus [6]): > 379%

Cc1c2cc[n+]([C@H]3O[C@@H](C)[C@H](O)[C@@H](O)[C@H]3O)cc2c(C)c2c1[nH]c1ccc(O)cc12.[Br-]
Cures (Mus musculus [7]): 0 | ILS at 40 mg/kg (Mus musculus [8]): 78%

Cc1c2cc[n+]([C@H]3O[C@@H](CO)[C@H](O)[C@@H](O)[C@@H]3O)cc2c(C)c2c1[nH]c1ccc(O)cc12.[Br-] (stereo in doubt; 64a)
Cures (Mus musculus [5]; 10 mg/kg): 0 | ILS (Mus musculus [6]): 88%

Cc1c2cc[n+]([C@H]3O[C@@H](CO)[C@H](O)[C@@H](O)[C@@H]3O)cc2c(C)c2c1[nH]c1ccc(O)cc12.[Br-] (stereo in doubt; 63a)
ILS (Mus musculus [6]): 52%

Cc1c2cc[n+]([C@H]3O[C@@H](C)[C@@H](O)[C@@H](O)[C@@H]3O)cc2c(C)c2c1[nH]c1ccc(O)cc12.[Br-] (stereo in doubt; 53b)
Cures (Mus musculus [3]; 30 mg/kg): 3 | ILS (Mus musculus [4]): >583%

Cc1c2cc[n+]([C@@H]3O[C@H](C)[C@H](O)[C@H](O)[C@H]3O)cc2c(C)c2c1[nH]c1ccc(O)cc12.[Br-]
Cures (Mus musculus [3]): 0 | ILS at 30 mg/kg (Mus musculus [4]): 124%
